Assay results as given in ChEMBL document CHEMBL5356951, “Semisynthetic polymyxins with potent antibacterial activity and reduced kidney cell toxicity” (RSC Med Chem, 2023).
Converted amounts (≈) assume the structure as drawn.

Key:
Assay type in all cases: functional
[1] = tested on: Escherichia coli; assay: Antibacterial activity against Escherichia coli ATCC 25922 assessed as bacterial growth inhibition by broth microdilution assay
Outline: (§1)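 Broth microdilution. Bacteria from glycerol stocks were grown overnight on blood agar at 37 °C, then colonies were suspended in TSB and grown to OD600 0.5. Compounds were dissolved in DMSO at 6.4 mg mL−1 (stock) and serially diluted in CAMHB (Mg2+ 12.5, Ca2+ 20 μg mL−1) in polypropylene plates. Inoculum was 10^6 CFU mL−1 final, incubated at 37 °C. MIC = lowest concentration without visible growth; values consistent across at least triplicate experiments.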

[2] = tested on: Escherichia coli; assay: Antibacterial activity against Escherichia coli 1313 assessed as bacterial growth inhibition by broth microdilution assay; outline: as §1
[3] = tested on: Escherichia coli; assay: Antibacterial activity against multidrug-resistant Escherichia coli NCTC 13846 assessed as bacterial growth inhibition by broth microdilution assay
Outline: (§2)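 Broth microdilution MIC. Strains grown overnight on blood agar at 37 °C, colonies suspended in TSB and grown to OD600 0.5. Compounds dissolved in DMSO (6.4 mg mL−1 stock), diluted serially in CAMHB (12.5 μg mL−1 Mg2+, 20 μg mL−1 Ca2+) on polypropylene plates. Final inoculum 10^6 CFU mL−1, 37 °C under gas-permeable membrane. MIC is the lowest concentration with no visible growth, consistent across at least triplicate experiments.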

[4] = tested on: Klebsiella pneumoniae; assay: Antibacterial activity against Klebsiella pneumoniae ATCC 13883 assessed as bacterial growth inhibition by broth microdilution assay; outline: as §1
[5] = tested on: Klebsiella pneumoniae; assay: Antibacterial activity against Klebsiella pneumoniae JS-123 assessed as bacterial growth inhibition by broth microdilution assay; outline: as §1
[6] = tested on: Klebsiella pneumoniae; assay: Antibacterial activity against Klebsiella pneumoniae NCTC 13443 assessed as bacterial growth inhibition by broth microdilution assay; outline: as §1
[7] = tested on: Acinetobacter baumannii; assay: Antibacterial activity against Acinetobacter baumannii ATCC 19606 assessed as bacterial growth inhibition by broth microdilution assay; outline: as §2
[8] = tested on: Acinetobacter baumannii; assay: Antibacterial activity against Acinetobacter baumannii ATCC 17978 assessed as bacterial growth inhibition by broth microdilution assay; outline: as §2
[9] = tested on: Acinetobacter baumannii; assay: Antibacterial activity against multidrug-resistant Acinetobacter baumannii assessed as bacterial growth inhibition by broth microdilution assay; outline: as §2
[10] = tested on: Acinetobacter baumannii; assay: Antibacterial activity against Acinetobacter baumannii 2018-006 assessed as bacterial growth inhibition by broth microdilution assay; outline: as §2
[11] = tested on: Pseudomonas aeruginosa; assay: Antibacterial activity against Pseudomonas aeruginosa ATCC 27853 assessed as bacterial growth inhibition by broth microdilution assay; outline: as §1
[12] = tested on: Pseudomonas aeruginosa; assay: Antibacterial activity against Pseudomonas aeruginosa NRZ 08418 assessed as bacterial growth inhibition by broth microdilution assay; outline: as §1
[13] = tested on: Pseudomonas aeruginosa; assay: Antibacterial activity against Pseudomonas aeruginosa NRZ 03961 assessed as bacterial growth inhibition by broth microdilution assay; outline: as §1

Row | Compound | MIC [1] [µg/mL] | MIC [2] [µg/mL] | MIC [3] [µg/mL] | MIC [4] [µg/mL] | MIC [5] [µg/mL] | MIC [6] [µg/mL] | MIC [7] [µg/mL] | MIC [8] [µg/mL] | MIC [9] [µg/mL] | MIC [10] [µg/mL] | MIC [11] [µg/mL] | MIC [12] [µg/mL] | MIC [13] [µg/mL]
1 | CC(C)C[C@@H]1NC(=O)[C@@H](Cc2ccccc2)NC(=O)[C@H](CCN)NC(=O)[C@@H](NC(=O)CNC(=O)[C@@H](NC(=O)[C@H](N)CSSCc2cccc(Cl)c2)[C@@H](C)O)CCNC(=O)[C@H]([C@@H](C)O)NC(=O)[C@H](CCN)NC(=O)[C@H](CCN)NC1=O | 2 (≈ 1.7 µM) | 0.25 (≈ 0.212 µM) | 8 (≈ 6.78 µM) | 1 (≈ 0.848 µM) | 0.5 (≈ 0.424 µM) | 0.5 (≈ 0.424 µM) | 1 (≈ 0.848 µM) | 1 (≈ 0.848 µM) | 1 (≈ 0.848 µM) | 1 (≈ 0.848 µM) | 4 (≈ 3.39 µM) | 4 (≈ 3.39 µM) | 4 (≈ 3.39 µM)
2 | CC(C)C[C@@H]1NC(=O)[C@@H](Cc2ccccc2)NC(=O)[C@H](CCN)NC(=O)[C@@H](NC(=O)[C@H](CN)NC(=O)[C@@H](NC(=O)[C@H](N)CSSCCC2CCCCC2)[C@@H](C)O)CCNC(=O)[C@H]([C@@H](C)O)NC(=O)[C@H](CCN)NC(=O)[C@H](CCN)NC1=O | 1 (≈ 0.837 µM) | 0.5 (≈ 0.419 µM) | 2 (≈ 1.67 µM) | 1 (≈ 0.837 µM) | 0.5 (≈ 0.419 µM) | 1 (≈ 0.837 µM) | 0.5 (≈ 0.419 µM) | 1 (≈ 0.837 µM) | 1 (≈ 0.837 µM) | 0.5 (≈ 0.419 µM) | 2 (≈ 1.67 µM) | 2 (≈ 1.67 µM) | 2 (≈ 1.67 µM)
3 | CC(C)CCSSC[C@@H](N)C(=O)N[C@H](C(=O)NCC(=O)N[C@H]1CCNC(=O)[C@H]([C@@H](C)O)NC(=O)[C@H](CCN)NC(=O)[C@H](CCN)NC(=O)[C@H](CC(C)C)NC(=O)[C@@H](Cc2ccccc2)NC(=O)[C@H](CCN)NC1=O)[C@@H](C)O | 2 (≈ 1.78 µM) | 0.25 (≈ 0.222 µM) | 16 (≈ 14.2 µM) | 0.5 (≈ 0.444 µM) | 0.5 (≈ 0.444 µM) | 0.5 (≈ 0.444 µM) | 0.5 (≈ 0.444 µM) | 0.5 (≈ 0.444 µM) | 0.5 (≈ 0.444 µM) | 0.5 (≈ 0.444 µM) | 4 (≈ 3.55 µM) | 4 (≈ 3.55 µM) | 4 (≈ 3.55 µM)
4 | CC(C)C[C@@H]1NC(=O)[C@@H](Cc2ccccc2)NC(=O)[C@H](CCN)NC(=O)[C@@H](NC(=O)[C@@H](CCN)NC(=O)[C@@H](NC(=O)[C@H](N)CSSCCC2CCCCC2)[C@@H](C)O)CCNC(=O)[C@H]([C@@H](C)O)NC(=O)[C@H](CCN)NC(=O)[C@H](CCN)NC1=O | 2 (≈ 1.65 µM) | 0.5 (≈ 0.414 µM) | 4 (≈ 3.31 µM) | 1 (≈ 0.827 µM) | 1 (≈ 0.827 µM) | 1 (≈ 0.827 µM) | 0.5 (≈ 0.414 µM) | 1 (≈ 0.827 µM) | 1 (≈ 0.827 µM) | 0.5 (≈ 0.414 µM) | 2 (≈ 1.65 µM) | 2 (≈ 1.65 µM) | 2 (≈ 1.65 µM)
5 | CC(C)C[C@@H]1NC(=O)[C@@H](Cc2ccccc2)NC(=O)[C@H](CCN)NC(=O)[C@@H](NC(=O)[C@@H](CO)NC(=O)[C@@H](NC(=O)[C@H](N)CSSCCC2CCCCC2)[C@@H](C)O)CCNC(=O)[C@H]([C@@H](C)O)NC(=O)[C@H](CCN)NC(=O)[C@H](CCN)NC1=O | 2 (≈ 1.67 µM) | 1 (≈ 0.836 µM) | 8 (≈ 6.69 µM) | 1 (≈ 0.836 µM) | 1 (≈ 0.836 µM) | 1 (≈ 0.836 µM) | 0.25 (≈ 0.209 µM) | 1 (≈ 0.836 µM) | 1 (≈ 0.836 µM) | 0.5 (≈ 0.418 µM) | 4 (≈ 3.35 µM) | 4 (≈ 3.35 µM) | 4 (≈ 3.35 µM)
6 | CC(C)CCSSC[C@@H](N)C(=O)N[C@H](C(=O)N[C@H](CCN)C(=O)N[C@H]1CCNC(=O)[C@H]([C@@H](C)O)NC(=O)[C@H](CCN)NC(=O)[C@H](CCN)NC(=O)[C@H](CC(C)C)NC(=O)[C@@H](Cc2ccccc2)NC(=O)[C@H](CCN)NC1=O)[C@@H](C)O | 2 (≈ 1.71 µM) | 0.25 (≈ 0.214 µM) | 8 (≈ 6.85 µM) | 0.5 (≈ 0.428 µM) | 0.25 (≈ 0.214 µM) | 0.5 (≈ 0.428 µM) | 0.25 (≈ 0.214 µM) | 0.25 (≈ 0.214 µM) | 0.5 (≈ 0.428 µM) | 0.25 (≈ 0.214 µM) | 1 (≈ 0.856 µM) | 2 (≈ 1.71 µM) | 2 (≈ 1.71 µM)
7 | CC(C)CCSSC[C@@H](N)C(=O)N[C@H](C(=O)N[C@H](CN)C(=O)N[C@H]1CCNC(=O)[C@H]([C@@H](C)O)NC(=O)[C@H](CCN)NC(=O)[C@H](CCN)NC(=O)[C@H](CC(C)C)NC(=O)[C@@H](Cc2ccccc2)NC(=O)[C@H](CCN)NC1=O)[C@@H](C)O | 2 (≈ 1.73 µM) | 0.5 (≈ 0.433 µM) | 8 (≈ 6.93 µM) | 0.5 (≈ 0.433 µM) | 0.5 (≈ 0.433 µM) | 0.5 (≈ 0.433 µM) | 0.25 (≈ 0.217 µM) | 0.25 (≈ 0.217 µM) | 0.25 (≈ 0.217 µM) | 0.25 (≈ 0.217 µM) | 1 (≈ 0.866 µM) | 4 (≈ 3.46 µM) | 2 (≈ 1.73 µM)
